Assay results from different studies.
Protocols differ between the studies behind these lines.
Target: Hormonally up-regulated neu tumor-associated kinase (HUNK, Homo sapiens, UniProt P57058)
One construct used (P57058 1-714): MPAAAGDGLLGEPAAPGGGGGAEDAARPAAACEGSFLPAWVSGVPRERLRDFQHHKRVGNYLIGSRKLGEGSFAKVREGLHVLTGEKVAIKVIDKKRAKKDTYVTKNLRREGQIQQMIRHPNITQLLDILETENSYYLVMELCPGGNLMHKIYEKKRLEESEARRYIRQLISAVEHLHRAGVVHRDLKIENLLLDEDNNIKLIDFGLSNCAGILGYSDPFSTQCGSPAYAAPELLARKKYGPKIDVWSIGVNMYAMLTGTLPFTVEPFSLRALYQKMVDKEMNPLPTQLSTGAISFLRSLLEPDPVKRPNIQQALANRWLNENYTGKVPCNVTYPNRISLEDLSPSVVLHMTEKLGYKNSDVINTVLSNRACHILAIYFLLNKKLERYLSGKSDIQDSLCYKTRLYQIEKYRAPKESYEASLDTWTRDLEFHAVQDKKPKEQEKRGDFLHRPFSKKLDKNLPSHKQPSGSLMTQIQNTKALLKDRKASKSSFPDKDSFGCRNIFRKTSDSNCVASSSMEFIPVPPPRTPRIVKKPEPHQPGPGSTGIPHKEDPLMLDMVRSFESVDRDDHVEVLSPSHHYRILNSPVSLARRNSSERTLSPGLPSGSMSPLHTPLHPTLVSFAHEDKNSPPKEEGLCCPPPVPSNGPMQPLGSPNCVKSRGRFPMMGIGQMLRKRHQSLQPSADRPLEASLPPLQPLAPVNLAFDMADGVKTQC

The remaining binding of `COc1cnc(Nc2cccc(S(N)(=O)=O)c2)nc1N1CCN(c2ccccc2)CC1` is reported as 74% (binding; competition with immobilised ligand; 1 µM).
`CN(C)c1nccc(-c2cnn3ncccc23)n1` gave a remaining binding of 100% (binding; 1 µM).
The remaining binding of `O=C(NCC1CCOCC1)c1n[nH]cc1NC(=O)c1c(F)cccc1F` is reported as 100% (binding; competition with immobilised ligand; 1 µM).
`CCN1CCN(Cc2ccc(C(=O)Nc3ccc(C)c(Oc4ccc5c(c4)CC(=O)N5)c3)cc2C(F)(F)F)CC1` has a remaining binding of 100% (binding; competition with immobilised ligand; 1 µM).
With `O=C(NCCCN1CCOCC1)c1ccc(Nc2nccc(-c3cc4ccccc4s3)n2)cc1` the remaining binding was 100% (binding; competition with immobilised ligand; 1 µM).
`F[C@@H]1CCN(c2nccc(-c3cnn4ncccc34)n2)C1` has a remaining binding of 0% (binding; 1 µM).
`CSc1cccnc1N1CCN(Cc2nc3ccccc3[nH]2)CC1` gave a remaining binding of 100% (cell-free assay; competition with immobilised ligand; 1 µM).
`Cc1cnn2ncc(-c3ccnc(N(C)C)n3)c2c1` gave a remaining binding of 100% (binding; 1 µM).
For `CN([C@@H]1CCc2c(CC(=O)O)c3ccccc3n2C1)S(=O)(=O)c1ccc(F)cc1`, the remaining binding was 99% (cell-free assay; competition with immobilised ligand; 1 µM).
`c1cnn2ncc(-c3ccnc(N4CCC45COC5)n3)c2c1` has a remaining binding of 92% (binding; 1 µM).
The remaining binding of `CCCOc1ccc([C@@H]2[C@@H](C(=O)O)[C@H](c3ccc4c(c3)OCO4)CN2CC(=O)Nc2c(CC)cccc2CC)cc1` is reported as 70% (cell-free assay; competition with immobilised ligand; 1 µM).
`C[C@H]1CCN(c2nccc(-c3cnn4ncccc34)n2)C1` has a remaining binding of 100% (binding; 1 µM).
The remaining binding of `O=C(c1ccc(Nc2ncc(Cl)c(-c3cc4ccccc4s3)n2)cc1)N1CCC(N2CCCC2)CC1` is reported as 100% (binding; competition with immobilised ligand; 1 µM).
`CN(CCCC(F)(F)F)c1nccc(-c2cnn3ncccc23)n1` gave a remaining binding of 80% (binding; 1 µM).
`Cc1nc(N2CC[C@@H](O)C2)ncc1-c1cc(C(F)(F)F)cc2[nH]ncc12` gave a remaining binding of 100% (binding; competition with immobilised ligand; 1 µM).
`c1cncc(-c2cccc(Nc3nccc(NC4CCCCC4)n3)c2)c1` has a remaining binding of 100% (binding; competition with immobilised ligand; 10 µM).
For `CNC(=O)Nc1ccc2c(c1)CC[C@@]21OC(=O)N(CC(=O)N(Cc2ccc(F)cc2)[C@@H](C)C(F)(F)F)C1=O`, the remaining binding was 100% (cell-free assay; competition with immobilised ligand; 1 µM).
With `Cc1cnc(Nc2ccc(C(=O)N3CCC(N4CCCC4)CC3)cc2)nc1-c1cc2ccccc2s1` the remaining binding was 100% (binding; competition with immobilised ligand; 1 µM).
The remaining binding of `CCC(=O)N[C@H]1CC[C@@H](C(=O)N(C)c2ccc(-c3nc4ccccc4o3)cc2)C1` is reported as 100% (cell-free assay; competition with immobilised ligand; 1 µM).
`N[C@@H]1CCN(c2nccc(-c3cnn4ncccc34)n2)C1` gave a remaining binding of 100% (binding; 1 µM).
`O=C(NC[C@@H]1[C@H]2CN(C(=O)OCc3cc(C(F)(F)F)cc(C(F)(F)F)c3)C[C@@H]12)c1ccc2[nH]nnc2c1` has a remaining binding of 100% (cell-free assay; competition with immobilised ligand; 1 µM).
With `C[C@@H](c1ccc(-n2cnc3c(N)ncnc32)cc1)N1CCc2nn(C)c(Cc3ccccc3)c2C1=O` the remaining binding was 79% (binding; competition with immobilised ligand; 0.1 µM).
